ChEMBL document CHEMBL1687753, “Mitochondrial DNA depletion and respiratory chain activity in primary human subcutaneous adipocytes treated with nucleoside analogue reverse transcriptase inhibitors” (Antimicrob Agents Chemother, 2010)
Calls of active or inactive are those of the source. The calls are words filed in the database; no cut-off is given here.

Experiments:
[1] = Toxicity in human subcutaneous preadipocytes assessed as cell death at 6 uM after 30 days using […]; format: cell-based; conditions: 720 h
Method in brief: (§1)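 Trypan blue exclusion counted by microscopy at each medium change every fifth day during 30 days of drug exposure in differentiating pooled preadipocytes. Final viability was calculated by excluding the cumulative percentage of dead cells. Five independent experiments.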

[2] = Toxicity in human subcutaneous preadipocytes assessed as decrease of C/EBPalpha expression at 6 uM after 18 days by RT-PCR analysis; format: cell-based; design: scale not given: the % may be the effect or the level left; conditions: 432 h
Method in brief: (§2)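 Differentiating preadipocytes were harvested at day 18. RNA from three plates was pooled and reverse transcribed, and qRT-PCR was run with 42 cycles of 94/55/72°C. Values were normalized to transferrin receptor or beta-actin by standard curve. Triplicates from three independent experiments.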

[3] = Toxicity in human subcutaneous preadipocytes assessed as acquisition of adipocyte shape at 6 uM after 30 days using oil red O fluorescence staining by conventional fluorescence microscopy; format: cell-based; conditions: 720 h
Method in brief: (§3)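 On day 30 of differentiation with drug present from day 0, cells were fixed in 10% formalin and stained with 0.21% oil red O. Staining was viewed by fluorescence and light microscopy. For quantification, dye was extracted with isopropanol and read at 495 nm, also adjusted for viable cell number. Five independent experiments.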

[4] = Toxicity in human subcutaneous preadipocytes assessed as effect on mitochondrial membrane potential at 6 uM after 30 days using JC-1 red/green fluorescence dye by flow cytometry analysis; format: cell-based; conditions: 720 h
Method in brief: (§4)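 Pooled primary human subcutaneous preadipocytes (passage ≤4) were differentiated with drug or DMSO vehicle from day 0 and cultured 30 days. Staining with the JC-1 kit was followed by flow cytometry, and the JC-1 red/green fluorescence intensity ratio was used as the membrane potential read-out. CCCP served as the depolarization control. Three independent experiments, means ± SEM.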

[5] = Toxicity in human subcutaneous preadipocytes assessed as decrease of cell cultures at 6 uM after 30 days using oil red O fluorescence staining by conventional fluorescence microscopy; format: cell-based; conditions: 720 h; method in brief: as §3
[6] = Toxicity in human subcutaneous preadipocytes assessed as decrease of adiponectin expression at 6 uM after 30 days by ELISA; format: cell-based; conditions: 720 h
Method in brief: (§5)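 Adiponectin secreted into the medium over days 25 to 30 of drug exposure in differentiating preadipocytes was measured by sandwich ELISA of culture supernatant. Three independent experiments.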

[7] = tested on: Homo sapiens; experiment: Inhibition of electron transport protein complex 5 in human subcutaneous preadipocytes at 6 uM after 30 to 60 days by photometric analysis; format: cell-based
Method in brief: (§6)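 Pooled primary human abdominal subcutaneous preadipocytes induced to differentiate with drug (DMSO vehicle, ≤0.1%) added at day 0 and kept to day 30 or 60. Cells sonicated twice for 10 s; substrates added to lysates and conversion by complexes I+III, II+III, IV, V and citrate synthase read photometrically at 37°C. Three independent experiments.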

[8] = Toxicity in human subcutaneous preadipocytes assessed as effect on mitochondrial mass at 6 uM after 30 days using […] by flow cytometry analysis; format: cell-based; conditions: 720 h
[9] = tested on: Homo sapiens; experiment: Inhibition of citrate synthase in human subcutaneous preadipocytes at 6 uM after 30 to 60 days by photometric analysis; format: cell-based; method in brief: as §6
[10] = Toxicity in human subcutaneous preadipocytes assessed as decrease of cell viability measured every 5 days at 6 uM after 30 days using […]; format: cell-based; conditions: 720 h; method in brief: as §1
[11] = tested on: Homo sapiens; experiment: Inhibition of electron transport protein complex 2/3 in human subcutaneous preadipocytes at 6 uM after 30 to 60 days by photometric analysis; format: cell-based; method in brief: as §6
[12] = tested on: Homo sapiens; experiment: Inhibition of electron transport protein complex 4 in human subcutaneous preadipocytes at 6 uM after 30 to 60 days by photometric analysis; format: cell-based; method in brief: as §6
[13] = tested on: Homo sapiens; experiment: Inhibition of electron transport protein complex 1/3 in human subcutaneous preadipocytes at 6 uM after 30 to 60 days by photometric analysis; format: cell-based; method in brief: as §6
[14] = Toxicity in fully differentiated human subcutaneous preadipocytes assessed as cell death at 6 uM after 30 days using […]; conditions: 720 h; method in brief: as §1
[15] = Toxicity in human subcutaneous preadipocytes assessed as triacylglyceride droplets at 6 uM after 30 days using oil red O fluorescence staining by conventional fluorescence microscopy; format: cell-based; conditions: 720 h
Method in brief: (§7)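 Preadipocytes were differentiated with a hormone cocktail (IBMX for the first 7 days, dexamethasone, insulin, indomethacin; high-glucose DMEM for days 0–18), with drug or vehicle present from day 0 to day 30. Cells were fixed in 10% formalin, stained with 0.21% oil red O in 60% isopropanol, and imaged by fluorescence microscopy. Quantification was by isopropanol extraction at 495 nm, optionally adjusted for viable cells.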

[16] = Toxicity in human subcutaneous preadipocytes assessed as decrease of PPARgamma expression at 6 uM after 18 days by RT-PCR analysis; format: cell-based; design: scale not given: the % may be the effect or the level left; conditions: 432 h; method in brief: as §2
[17] = Toxicity in human subcutaneous preadipocytes assessed as decrease of insulin-sensitizing adipokine expression at 6 uM after 30 days by RT-PCR analysis; format: cell-based; conditions: 720 h
Method in brief: (§8)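 Adiponectin mRNA at day 30 was measured by qRT-PCR normalized to transferrin receptor or beta-actin, using pooled RNA and cDNA. Triplicates from three independent experiments.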

[18] = Toxicity in human subcutaneous preadipocytes assessed as decrease of mitochondrial DNA abundance at 6 uM after 30 days by RT-PCR analysis; format: cell-based; conditions: 720 h
Method in brief: (§9)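 mtDNA content of differentiated preadipocytes at day 30 or 60 of drug exposure was measured by real-time quantitative PCR with human-specific primers. Absolute copy numbers came from serial dilutions of plasmid standards. Three independent experiments.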

[19] = Toxicity in human subcutaneous preadipocytes assessed as decrease of mitochondrial DNA abundance at 3 uM after 60 days by RT-PCR analysis; format: cell-based; conditions: 1440 h; method in brief: as §9
[20] = tested on: Homo sapiens; experiment: Inhibition of electron transport protein complex 5 in human subcutaneous preadipocytes at 3 uM after 30 to 60 days by photometric analysis; format: cell-based; method in brief: as §6
[21] = Toxicity in human subcutaneous preadipocytes assessed as effect on mitochondrial mass at 3 uM after 30 days using […] by flow cytometry analysis; format: cell-based; conditions: 720 h
[22] = Toxicity in human subcutaneous preadipocytes assessed as triacylglyceride droplets at 3 uM after 30 days using oil red O fluorescence staining by conventional fluorescence microscopy; format: cell-based; conditions: 720 h; method in brief: as §7
[23] = Toxicity in human subcutaneous preadipocytes assessed as decrease of mitochondrial DNA abundance at 3 uM after 30 days by RT-PCR analysis; format: cell-based; conditions: 720 h; method in brief: as §9
[24] = tested on: Homo sapiens; experiment: Inhibition of electron transport protein complex 4 in human subcutaneous preadipocytes at 3 uM after 30 to 60 days by photometric analysis; format: cell-based; method in brief: as §6
[25] = Toxicity in human subcutaneous preadipocytes assessed as decrease of PPARgamma expression at 3 uM after 18 days by RT-PCR analysis; format: cell-based; conditions: 432 h; method in brief: as §2
[26] = Toxicity in fully differentiated human subcutaneous preadipocytes assessed as cell death at 3 uM after 30 days using […] by conventional fluorescence microscopy; conditions: 720 h; method in brief: as §1
[27] = Toxicity in human subcutaneous preadipocytes assessed as decrease of mitochondrial DNA copy number per cell at 3 uM after 60 days by RT-PCR analysis; format: cell-based; design: scale not given: the % may be the effect or the level left; conditions: 1440 h; method in brief: as §9
[28] = Toxicity in human subcutaneous preadipocytes assessed as decrease of cell cultures at 3 uM after 30 days using oil red O fluorescence staining by conventional fluorescence microscopy; format: cell-based; conditions: 720 h; method in brief: as §3
[29] = Toxicity in human subcutaneous preadipocytes assessed as acquisition of adipocyte shape at 3 uM after 30 days using oil red O fluorescence staining by conventional fluorescence microscopy; format: cell-based; conditions: 720 h; method in brief: as §3
[30] = Toxicity in human subcutaneous preadipocytes assessed as decrease of PPARgamma expression at 0.1 uM after 18 days by RT-PCR analysis; format: cell-based; conditions: 432 h; method in brief: as §2
[31] = tested on: Homo sapiens; experiment: Inhibition of citrate synthase in human subcutaneous preadipocytes at 3 uM after 30 to 60 days by photometric analysis; format: cell-based; method in brief: as §6
[32] = Toxicity in human subcutaneous preadipocytes assessed as effect on mitochondrial membrane potential at 3 uM after 30 days using JC-1 red/green fluorescence dye by flow cytometry analysis; format: cell-based; conditions: 720 h; method in brief: as §4
[33] = Toxicity in human subcutaneous preadipocytes assessed as cell death at 3 uM after 30 days using […]; format: cell-based; conditions: 720 h; method in brief: as §1
[34] = tested on: Homo sapiens; experiment: Inhibition of electron transport protein complex 2/3 in human subcutaneous preadipocytes at 3 uM after 30 to 60 days by photometric analysis; format: cell-based; method in brief: as §6
[35] = tested on: Homo sapiens; experiment: Inhibition of electron transport protein complex 1/3 in human subcutaneous preadipocytes at 3 uM after 30 to 60 days by photometric analysis; format: cell-based; method in brief: as §6
[36] = Toxicity in human subcutaneous preadipocytes assessed as decrease of adiponectin expression at 3 uM after 30 days by ELISA; format: cell-based; conditions: 720 h; method in brief: as §5
[37] = Toxicity in human subcutaneous preadipocytes assessed as decrease of insulin-sensitizing adipokine expression at 3 uM after 30 days by RT-PCR analysis; format: cell-based; conditions: 720 h; method in brief: as §8
[38] = Toxicity in human subcutaneous preadipocytes assessed as decrease of C/EBPalpha expression at 3 uM after 18 days by RT-PCR analysis; format: cell-based; conditions: 432 h; method in brief: as §2
[39] = Toxicity in human subcutaneous preadipocytes assessed as decrease of C/EBPalpha expression at 0.1 uM after 18 days by RT-PCR analysis; format: cell-based; conditions: 432 h; method in brief: as §2
[40] = Toxicity in human subcutaneous preadipocytes assessed as decrease of cell viability measured every 5 days at 3 uM after 30 days using […]; format: cell-based; conditions: 720 h; method in brief: as §1

In the case of Cc1cn([C@H]2C[C@H](N=[N+]=[N-])[C@@H](CO)O2)c(=O)[nH]c1=O [ZIDOVUDINE], the Activity [1] is reported as “Toxic”, the Activity [2] is reported as 40% and the Activity [3] is reported as “Non-toxic”. The Activity [4] was “Non-toxic”, the Activity [5] was “Toxic” and the Activity [6] was “Non-toxic”. For the same compound, the inhibition [7] was “inactive”, the Activity [8] was “Non-toxic” and the inhibition [9] was “inactive”. For the same compound, the Activity [10] was “Toxic”, the inhibition [11] was “inactive” and the inhibition [12] was “inactive”. The inhibition [13] was “inactive”, the Activity [14] was “Toxic” and the Activity [15] was “Non-toxic”. For the same compound, the Activity [16] was 40%, the Activity [17] was “Non-toxic” and the Activity [18] was “Non-toxic”.
For Cc1cn([C@H]2C=C[C@@H](CO)O2)c(=O)[nH]c1=O [STAVUDINE], the Activity [19] was “Toxic”, the inhibition [20] was “inactive” and the Activity [21] was “Non-toxic”. For the same compound, the Activity [22] was “Non-toxic”, the Activity [23] was “Toxic” and the inhibition [24] was “inactive”. For the same compound, the Activity [25] was “Non-toxic”, the Activity [26] was “Toxic” and the Activity [27] was 50%. For the same compound, the Activity [28] was “Toxic”, the Activity [29] was “Non-toxic” and the Activity [30] was “Non-toxic”. For the same compound, the inhibition [31] was “inactive”, the Activity [32] was “Non-toxic” and the Activity [33] was “Toxic”. For the same compound, the inhibition [34] was “inactive”, the inhibition [35] was “inactive” and the Activity [36] was “Non-toxic”. For the same compound, the Activity [37] was “Non-toxic”, the Activity [38] was “Non-toxic” and the Activity [39] was “Non-toxic”. For the same compound, the Activity [40] was “Toxic”.
